Most compounds without a hit are left out; they make up all but 3.9% or so of the library.
CHRM1 agonist – activates human CHRM1 receptor; P11229; CHO-K1 hM1, Fluo-8 calcium fluorescence, agonist mode; 0% DMSO, 100% acetylcholine EC100; activation, % at 3 µM; 360,000 tested, 0.33% active;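 active = activation above the run's mean compound activation plus 3 SD, cut at about 16% in these data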;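 also: peak over basal fluorescence ratio within a 140 s kinetic read after compound addition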
TAAR1 antagonist – antagonists of human TAAR1; AID 624466; CHO RD-HGA16 TAAR1, Fluo-8 calcium fluorescence, antagonist; 360,000 tested, 1.5% active; Q96RJ0; inhibition, % at 3 µM;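 active = inhibition above a per-plate cutoff, the mean inhibition of test compounds on that plate plus 3 SD, cut at about 49% in these data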
Target sequence (Q96RJ0 whole entry, looked up): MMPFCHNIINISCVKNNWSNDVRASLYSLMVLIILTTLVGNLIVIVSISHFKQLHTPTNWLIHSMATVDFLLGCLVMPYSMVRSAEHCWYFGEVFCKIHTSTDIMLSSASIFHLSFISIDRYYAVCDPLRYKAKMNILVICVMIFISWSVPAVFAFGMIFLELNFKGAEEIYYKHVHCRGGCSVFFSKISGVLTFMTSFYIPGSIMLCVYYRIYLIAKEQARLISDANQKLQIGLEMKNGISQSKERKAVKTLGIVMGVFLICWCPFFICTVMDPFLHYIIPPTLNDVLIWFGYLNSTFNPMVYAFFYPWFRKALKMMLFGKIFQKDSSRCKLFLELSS
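System: RD-HGA16 CHO cells with stable hTAAR1 and Gα16 | Probe or stimulus: EC80 β-phenethylamine stimulus | Dosing: 3 µM, single point | Times: Dye loading 75 min at 37 °C, then 30 min room temperature | Measured by: Fluo-8 calcium-sensitive fluorescence | Read-out basis: % inhibition of agonist calcium response | Replicates: n of 1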
TAAR1 ag – agonists of human TAAR1; 360,000 tested, 0.99% active; AID 624467; activation, % at 3 µM; CHO RD-HGA16 TAAR1, Fluo-8 calcium fluorescence; vehicle wells 0%, saturating PEA agonist 100%; Q96RJ0;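 active = activation above the mean activation of all test compounds in the run plus 3 SD, cut at about 38% in these data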
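Repeats: no replicates (n 1) | Material: CHO-derived RD-HGA16 cells with stable Gα16 and human TAAR1 | Technique: Kinetic Fluo-8 calcium fluorescence | Schedule: 17-24 h seeding, 75 min 37 °C dye, 30 min RT | Evaluation: % activation from peak over basal fluorescence ratio, DMSO-to-PEA scaled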
M1 PAM – positive allosteric modulators of human M1 muscarinic receptor; P11229; CHO-K1 hM1, Fluo-8 calcium fluorescence, ACh EC20; 0% = ACh EC20, 100% = maximal ACh; activation, % at 3 µM; 360,000 tested, 0.088% active; AID 588819; in the data active = activation above about 19%, passing the limit was not always enough
M1 antag – blocks human M1 muscarinic receptor | P11229 | CHO-K1 hM1, Fluo-8 calcium fluorescence, ACh EC80 antagonist | inhibition, % at 3 µM | 360,000 tested, 1.3% active | AID 588852;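 active = percent inhibition above its own plate's cutoff, namely the mean of that plate's compound wells plus 3 SD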;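 also: peak over basal fluorescence ratio during 140 s after agonist addition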
m5-HT2A agonist – mouse HTR2A agonism via beta-arrestin recruitment | activation, % at 7.6 µM | 360,000 tested, 0.66% active | CHO-K1 mHTR2A beta-arrestin complementation, luminescence; percent of 30 µM serotonin response | P35363;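 active = activation above a run cutoff, the mean activation of all tested compounds plus 3 SD, cut at about 14% in these data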
nonsel antag count – nonselective antagonist in TAAR1 antagonist counter-screen; 2,400 tested, 77% active; shares compounds with TAAR1 antagonist; counterscreen cell line, calcium fluorescence, antagonist mode; inhibition, % at 3 µM; AID 651780; in the data active = inhibition above about 22%;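 also: CHO-Ga16 host cells stimulated with ATP at an EC80 level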
TAAR1 ant conf – confirmation of human TAAR1 antagonists | TAAR1-expressing cells, fluorescence antagonist read-out | shares compounds with TAAR1 antagonist | inhibition, % at 3 µM | AID 651785 | 2,400 tested, 40% active; in the data active = inhibition above about 49%;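 also: CHO-Ga16 host cells challenged with agonist PEA near its EC80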
Ga16 nonsel ag – nonselective Ga16 agonism, counter-screen. shares compounds with TAAR1 antagonist. Ga16-expressing cells, calcium fluorescence, agonist counterscreen. activation, % at 3 µM. 2,400 tested, 18% active; in the data active = activation above about 12%
TAAR1 ag counter – TAAR1 agonism, antagonist counter-screen; shares compounds with TAAR1 antagonist; hTAAR1 cell line, fluorescence activation, agonist mode; 2,400 tested, 2% active; activation, % at 3 µM; in the data active = activation above about 37%;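 also: CHO cells stably expressing TAAR1 with calcium dye readout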
Of the large screens only hits and unclear results are named; the others gave an inactive call (follow-up assays come after a bar, where shown).

CC1CCN(Cc2nnnn2CCCC(=O)NCC(C)(C)N2CCOCC2)CC1	none
CCCCNc1c(-c2ccc(OC)c(SC(C)CC)c2)nc2ccc(Cl)cn12 (configuration not stated)	none
Cc1c(Cc2ccc3c(c2)OCO3)sc(NC(=O)C2CC2)c1C(N)=O	none
CC(OC(=O)COc1ccc(Nc2ccccc2)cc1)C(=O)N(C)c1ccccc1 (configuration not stated)	TAAR1 antagonist 73 | nonsel antag count 30 | TAAR1 ant conf inactive | Ga16 nonsel ag inactive | TAAR1 ag counter inactive
CC(C)CCNC(=O)CN(CC1CCCO1)C(=O)CCC(=O)Nc1ccccn1 (configuration not stated)	none
O=S(=O)(c1ccc(NC(=S)NN=Cc2ccccc2O)cc1)N1CCCCC1	TAAR1 antagonist 89.9 | nonsel antag count 40.1 | TAAR1 ant conf 89.2 | Ga16 nonsel ag inactive | TAAR1 ag counter inactive
COc1ccc(C2/C(=C(/O)c3ccc(F)cc3)C(=O)C(=O)N2CCCN2CCOCC2)cc1OC (configuration not stated)	none (no result: TAAR1 antagonist, TAAR1 ag)
CCOCCCN(C(=O)c1snc(C(N)=O)c1N)C(C(=O)NC1CCCC1)c1ccc(O)cc1 (configuration not stated)	none
COc1cccc(NC(=O)CN(C)C(=O)c2cc(-c3cccc(Br)c3)nc3ccccc23)c1	TAAR1 antagonist 79 | nonsel antag count 39 | TAAR1 ant conf inactive | Ga16 nonsel ag inactive | TAAR1 ag counter inactive
Cc1ccccc1CNC(=O)CCn1nc(C)c2c(C)n(-c3ccccc3)nc2c1=O	none
COC(=O)c1[nH]c2ccccc2c1NC(=O)CN1CCN(c2cccc(Cl)c2)CC1	TAAR1 antagonist 62 | nonsel antag count 30 | TAAR1 ant conf inactive | Ga16 nonsel ag inactive | TAAR1 ag counter inactive
Cc1ccc([C@H]2C(C(=O)O)=CC[C@@H](c3ccc(Cl)cc3)N2S(=O)(=O)c2ccc(C)cc2)cc1	TAAR1 antagonist 66 | nonsel antag count inactive | TAAR1 ant conf inactive | Ga16 nonsel ag inactive | TAAR1 ag counter inactive
Cn1cccc1/C=N/NC(=O)Cn1cnc2ccccc21	none
Cc1cccc(C(=O)OCC(=O)c2c(N)n(CC(C)C)c(=O)n(C)c2=O)c1O	none
C[C@@H](CN1C2=NC[C@H](Cc3ccc(O)cc3)N2C[C@H]1Cc1ccc(O)cc1)NC(=O)CCC1CCCCC1	none
COc1cccc(NC(=O)CN(C)C(=O)c2cc(-c3ccccc3)nc3ccc(C)cc23)c1	TAAR1 antagonist 74 | nonsel antag count 40 | TAAR1 ant conf 61 | Ga16 nonsel ag inactive | TAAR1 ag counter inactive
CCO[C@H]1OC(C(=O)NCc2nc3ccccc3[nH]2)=C[C@@H](c2csc3ccccc23)[C@@H]1CCCO	TAAR1 antagonist 53.6 | nonsel antag count 25.6 | TAAR1 ant conf inactive | Ga16 nonsel ag inactive | TAAR1 ag counter inactive
COc1ccccc1CNC(=O)C(Cc1c[nH]c2ccccc12)NC(=O)OCc1ccccc1 (configuration not stated)	TAAR1 antagonist 62.7 | nonsel antag count inactive | TAAR1 ant conf inactive | Ga16 nonsel ag inactive | TAAR1 ag counter inactive
CCN1CCN(Cc2ccc(NC(=O)c3cccc(-c4ccc5nc(NC(=O)C6CC6)sc5n4)c3)cc2C(F)(F)F)CC1	TAAR1 antagonist 65.7 (no result: CHRM1 agonist, M1 PAM, M1 antag, m5-HT2A agonist) | nonsel antag count 44.2 | TAAR1 ant conf 59.7 | Ga16 nonsel ag inactive | TAAR1 ag counter inactive
CCOC(=O)Cc1csc(NC(=O)c2csc(C)c2)n1	none
Cc1ccc(NC(=O)Cn2nc(C(=O)O)c3ccccc3c2=O)cc1S(=O)(=O)N1CCCCCC1	TAAR1 antagonist 102 | nonsel antag count 36 | TAAR1 ant conf inactive | Ga16 nonsel ag inactive | TAAR1 ag counter inactive
NC(Cc1ccc(C(F)(F)F)cc1)c1csc(Nc2ccc(C(=O)NCc3ccco3)cn2)n1 (configuration not stated)	none
O=C(O)[C@@H]1[C@@H]2C[C@@H]2CN1c1ncccc1[N+](=O)[O-]	none
Cc1ccc(C)c2[nH]c(=O)c(CCNC(=O)c3cc4ccccc4o3)cc12	TAAR1 antagonist 49 | nonsel antag count 24 | TAAR1 ant conf inactive | Ga16 nonsel ag inactive | TAAR1 ag counter inactive
CCN(CC)S(=O)(=O)c1ccc2[nH]cc(C(=O)NCCC3=CCCCC3)c(=O)c2c1	TAAR1 antagonist 67 | nonsel antag count 32 | TAAR1 ant conf inactive | Ga16 nonsel ag inactive | TAAR1 ag counter inactive
Cc1n[nH]c(C)c1CCc1nc2c3ccccc3nc(SCC(=O)Nc3ccccc3F)n2n1	TAAR1 antagonist 61 | nonsel antag count 23 | TAAR1 ant conf inactive | Ga16 nonsel ag inactive | TAAR1 ag counter inactive
CC1(c2ccccc2)NC(=O)N(CC(=O)N2CCN(S(=O)(=O)c3cccc(C(F)(F)F)c3)CC2)C1=O (configuration not stated)	none
CCOc1ccc(CCNC(=O)COC(=O)c2ccc3c(c2)OCCO3)cc1OCC	none
COc1ccc(CN(C)C(=O)[C@H](Cc2ccccc2)NC(=O)c2ccco2)c(OC)c1	none
OC1(C#CCN2CCCC2)CCCCC1	none
COc1ccc(N2CCN(C(=S)Nc3ccccc3)CC2)cc1	none
COc1ccccc1NC(=O)C(=O)N/N=C(\C)CC(=O)Nc1ccccc1C(F)(F)F	none
COc1cc(/C=C(\C(=O)O)c2ccc(S(=O)(=O)N3CCCC3)s2)ccc1OCCC(C)C	none
C=CCC[C@H](Cc1ccc(F)cc1)C(=O)OC[C@H](Cc1c[nH]c2ccccc12)NC(=O)[C@H](CC=C)CC(=O)NCCO	TAAR1 antagonist 73 | nonsel antag count 26 | TAAR1 ant conf inactive | Ga16 nonsel ag inactive | TAAR1 ag counter inactive
C=CC[C@@H](CC(=O)N[C@H](CO)Cc1ccccc1)C(=O)NC[C@H](OC(=O)[C@@H](CC=C)Cc1ccc(F)cc1)c1ccccc1	TAAR1 antagonist 69, M1 antag 34 | nonsel antag count 30 | TAAR1 ant conf 56 | Ga16 nonsel ag inactive | TAAR1 ag counter inactive
CCCCNc1c(-c2ccc(SC3CCCCC3)c(OC)c2)nc2ccc(C)cn12	TAAR1 antagonist 73.6 | nonsel antag count 36.2 | TAAR1 ant conf inactive | Ga16 nonsel ag inactive | TAAR1 ag counter inactive

Compound activity deposited in PubChem BioAssay by The Scripps Research Institute Molecular Screening Center.
